# Experimental data published in ChEMBL document CHEMBL1949668, “Synthesis of new α aminophosphonate system bearing Indazole moiety and their biological activity” (2012).
# Columns and labels:
# Type in all cases: functional
# [1] = tested on: Klebsiella pneumoniae; experiment: Antibacterial activity Klebsiella pneumoniae at 40 ug/disc after 24 hrs by agar disc diffusion method; conditions: for zone of inhibition at 40 µg/disc: read-out: IZ
# Outline: (§1)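 Agar disc diffusion. Strains were grown in Mueller Hinton broth for 18–24 h at 37 °C. The bacterial suspension was spread on Mueller Hinton agar, and dried loaded discs were placed on it once the plates were dry. Gentamycin and […] reference discs carried 40 mcg/disc from 1 mg/ml solutions. Plates were incubated 24 h at 37 °C, and clear inhibition zones were measured in mm.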
# [2] = tested on: Salmonella typhimurium; experiment: Antibacterial activity Salmonella Typhimurium at 40 ug/disc after 24 hrs by agar disc diffusion method; conditions: for zone of inhibition at 40 µg/disc: Salmonella enterica, read-out: IZ; outline: as §1
# [3] = tested on: Bacillus subtilis; experiment: Antibacterial activity Bacillus subtilis at 40 ug/disc after 24 hrs by agar disc diffusion method; conditions: for zone of inhibition at 40 µg/disc: read-out: IZ; outline: as §1
# [4] = tested on: Staphylococcus aureus; experiment: Antibacterial activity Staphylococcus aureus at 40 ug/disc after 24 hrs by agar disc diffusion method; conditions: read-out: IZ; outline: as §1
# [5] = tested on: Escherichia coli; experiment: Antibacterial activity Escherichia coli at 40 ug/disc after 24 hrs by agar disc diffusion method; conditions: read-out: IZ; outline: as §1
# [6] = tested on: Pseudomonas aeruginosa; experiment: Antibacterial activity Pseudomonas aeruginosa at 40 ug/disc after 24 hrs by agar disc diffusion method; conditions: read-out: IZ; outline: as §1
Molecule,inhibition zone (IZ) [1],inhibition zone (IZ) ([2]; Salmonella enterica subsp. enterica serovar Typhimurium),inhibition zone (IZ) [3],zone of inhibition at 40 µg/disc [1],zone of inhibition at 40 µg/disc [4],zone of inhibition at 40 µg/disc [2],zone of inhibition at 40 µg/disc [3],zone of inhibition at 40 µg/disc [5],zone of inhibition at 40 µg/disc [6]
GENTAMICIN,13 mm,11 mm,15 mm,,,,,,
CCOP(=O)(OCC)C(NNC(=O)c1nn(C)c2ccccc12)c1cccc(F)c1 (stereo not drawn),,,,8 mm,3 mm,4 mm,4 mm,5 mm,7 mm
CCOP(=O)(OCC)C(NNC(=O)c1nn(C)c2ccccc12)c1ccc(C(F)(F)F)cc1 (stereo not drawn),,,,7 mm,5 mm,5 mm,4 mm,3 mm,6 mm
NC[C@H]1O[C@H](O[C@H]2[C@H](O)[C@@H](O[C@H]3O[C@H](CO)[C@@H](O)[C@H](N)[C@H]3O)[C@H](N)C[C@@H]2N)[C@H](O)[C@@H](O)[C@@H]1O [KANAMYCIN],,,,18 mm,9 mm,14 mm,15 mm,13 mm,21 mm
CCOP(=O)(OCC)C(NNC(=O)c1nn(C)c2ccccc12)c1ccccc1Br (stereo not drawn),,,,2 mm,1 mm,3 mm,7 mm,1 mm,4 mm
CCOP(=O)(OCC)C(NNC(=O)c1nn(C)c2ccccc12)c1ccccc1 (stereo not drawn),,,,3 mm,2 mm,2 mm,5 mm,0 mm,1 mm
